ChEMBL document CHEMBL4613235, “A scaffold replacement approach towards new sirtuin 2 inhibitors” (Bioorg Med Chem, 2020)

Legend:
[1] = target: T1, NAD-dependent protein deacetylase sirtuin-2 (Homo sapiens) (UniProt Q8IXJ6); experiment: (§1) Inhibition of recombinant GST-tagged human SIRT2 expressed in Escherichia coli at 200 uM using FLUOR DE LYS SIRT2 as substrate preincubated with substrate for 5 mins followed by enzyme addition and measured after 1 hr in presence of NAD+ by fluorescence based assay relative to control
T1 sequence (whole entry): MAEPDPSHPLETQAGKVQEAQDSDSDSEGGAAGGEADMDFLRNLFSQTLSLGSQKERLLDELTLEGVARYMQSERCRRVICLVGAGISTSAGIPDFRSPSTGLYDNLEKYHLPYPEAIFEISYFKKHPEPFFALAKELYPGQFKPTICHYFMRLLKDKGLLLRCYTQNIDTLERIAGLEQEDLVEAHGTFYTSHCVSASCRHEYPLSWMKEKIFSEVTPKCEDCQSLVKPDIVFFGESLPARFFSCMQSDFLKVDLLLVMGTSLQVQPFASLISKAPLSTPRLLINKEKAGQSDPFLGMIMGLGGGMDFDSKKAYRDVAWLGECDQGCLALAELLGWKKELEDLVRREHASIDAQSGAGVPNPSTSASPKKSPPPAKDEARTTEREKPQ
Summary of the method: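 Fluor de Lys assay using GST-SIRT2 produced in-house and acetylated peptide substrate KI179 at 0.7 Km, with NAD+ at 0.9 Km in SIRT assay buffer. Buffer, substrate, NAD+ and compound in DMSO were preincubated 5 min at room temp; enzyme started the 1 h, 37 °C reaction. Developer with nicotinamide was added for 45 min at 37 °C; fluorescence read at ex 370/em 460 nm. SD, n = 3.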

[2] = target: T2, NAD-dependent protein deacetylase sirtuin-1 (Homo sapiens) (UniProt Q96EB6); experiment: Inhibition of recombinant GST-tagged human SIRT1 at 200 uM using FLUOR DE LYS SIRT1 as substrate preincubated with substrate for 5 mins followed by enzyme addition and measured after 1 hr in presence of NAD+ by fluorescence based assay relative to control
T2 sequence (whole entry): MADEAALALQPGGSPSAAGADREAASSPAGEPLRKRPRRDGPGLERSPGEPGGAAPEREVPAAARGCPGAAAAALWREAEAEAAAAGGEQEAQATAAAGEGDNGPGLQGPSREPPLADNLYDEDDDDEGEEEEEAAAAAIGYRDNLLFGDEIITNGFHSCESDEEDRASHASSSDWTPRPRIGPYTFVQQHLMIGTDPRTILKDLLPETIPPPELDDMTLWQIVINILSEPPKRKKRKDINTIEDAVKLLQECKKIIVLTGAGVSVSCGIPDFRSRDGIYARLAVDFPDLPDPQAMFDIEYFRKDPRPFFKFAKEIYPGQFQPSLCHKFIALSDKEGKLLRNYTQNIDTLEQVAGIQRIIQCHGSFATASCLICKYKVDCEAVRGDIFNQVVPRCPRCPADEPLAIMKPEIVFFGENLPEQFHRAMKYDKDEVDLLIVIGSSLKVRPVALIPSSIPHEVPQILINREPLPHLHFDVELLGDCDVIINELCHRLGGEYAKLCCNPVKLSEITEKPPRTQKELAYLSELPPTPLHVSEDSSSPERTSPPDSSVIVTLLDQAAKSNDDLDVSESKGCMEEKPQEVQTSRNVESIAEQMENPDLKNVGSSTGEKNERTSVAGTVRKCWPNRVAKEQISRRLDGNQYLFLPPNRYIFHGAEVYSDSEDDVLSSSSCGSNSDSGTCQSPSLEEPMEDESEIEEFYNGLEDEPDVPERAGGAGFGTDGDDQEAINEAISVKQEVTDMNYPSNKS
Summary of the method: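 Fluor de Lys assay using GST-SIRT1 produced in-house and acetylated peptide substrate KI177 at 0.7 Km, with NAD+ at 0.9 Km in SIRT assay buffer. Buffer, substrate, NAD+ and compound in DMSO were preincubated 5 min at room temp, then enzyme was added and run 1 h at 37 °C. Developer plus nicotinamide was added for 45 min at 37 °C. Read at ex 370/em 460 nm. SD, n = 3.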

[3] = target: T3, NAD-dependent protein deacetylase sirtuin-3, mitochondrial (Homo sapiens) (UniProt Q9NTG7); experiment: as §1, with “recombinant N-terminal His-tagged” for “recombinant GST-tagged”, “human sirtuin 3 (102 to 399 residues)” for “human SIRT2”, “using fluor de lys” for “using FLUOR DE LYS”
T3 sequence (whole entry): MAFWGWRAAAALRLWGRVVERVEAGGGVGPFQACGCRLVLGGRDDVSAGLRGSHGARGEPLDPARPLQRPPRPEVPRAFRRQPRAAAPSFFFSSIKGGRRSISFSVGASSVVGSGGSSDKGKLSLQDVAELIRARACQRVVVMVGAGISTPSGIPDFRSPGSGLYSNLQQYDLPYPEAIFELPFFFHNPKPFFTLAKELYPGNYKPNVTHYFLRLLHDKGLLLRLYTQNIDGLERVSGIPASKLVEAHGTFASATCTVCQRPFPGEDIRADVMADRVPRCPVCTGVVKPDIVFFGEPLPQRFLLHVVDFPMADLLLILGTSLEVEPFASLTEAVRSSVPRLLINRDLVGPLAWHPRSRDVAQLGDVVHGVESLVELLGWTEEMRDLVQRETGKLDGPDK
Summary of the method: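 Purchased recombinant His-SIRT3 was used with Fluor de Lys acetylated peptide substrate KI179 at 0.7 Km and NAD+ at 0.9 Km in SIRT assay buffer. Compound in DMSO was preincubated 5 min at room temp with buffer, substrate and NAD+; enzyme addition began the 1 h, 37 °C reaction. Developer with nicotinamide followed for 45 min at 37 °C; ex 370/em 460 nm read-out. SD, n = 3.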

O=S1(=O)N=C(CCc2ccc(Br)cc2)Nc2c(Br)cc(Br)cc21
inhibition [1]: 10%

O=C1c2ccccc2S(=O)(=O)N1CCc1ccccc1
inhibition [2]: 14%
inhibition [1]: 34%
inhibition [3]: 14%

O=c1cc(CCc2ccccc2)oc2c(Br)cc(Cl)cc12
inhibition [1]: 75%

CCCCCN1C(=O)c2ccc(Br)cc2S1(=O)=O
inhibition [1]: 6.9%

O=S1(=O)NC(CCc2ccccc2)=Cc2ccccc21
inhibition [1]: 15%

O=c1ccc2cc(CCC3Nc4c(Br)cc(Br)cc4S(=O)(=O)N3)ccc2[nH]1 (centres undefined)
inhibition [2]: 25%
inhibition [1]: 74%
inhibition [3]: 28%

CCOC(=O)CCCN1C(=O)c2ccccc2S1(=O)=O
inhibition [2]: 8.7%
inhibition [1]: 13%
inhibition [3]: 7.2%

O=S1(=O)NC(CCc2ccccc2)Nc2c(Br)cc(Br)cc21 (centres undefined)
inhibition [2]: 4.6%
inhibition [1]: 47%
inhibition [3]: 54%

O=S1(=O)N=C(CCc2ccccc2)Nc2c(Br)cc(Br)cc21
inhibition [1]: 15%

CCCCC1=Cc2ccc(Br)cc2S(=O)(=O)N1
inhibition [1]: 29%

O=S1(=O)NC(CCc2ccccc2)=Cc2ccc(Br)cc21
inhibition [1]: 35%

COC(=O)CCCCc1cc(=O)c2cc(Cl)cc(Br)c2[nH]1
inhibition [1]: 53%

CCCCCc1cc(=O)c2cc(Cl)cc(Br)c2[nH]1
inhibition [1]: 26%

O=C1c2ccc(Br)cc2S(=O)(=O)N1CCc1cccc([N+](=O)[O-])c1
inhibition [1]: 6.2%

O=S1(=O)NC(CCc2cccc(Br)c2)Nc2c(Br)cc(Br)cc21 (centres undefined)
inhibition [2]: 9.7%
inhibition [1]: 59%
inhibition [3]: 9.9%

CCCCCC1Nc2c(Br)cc(Br)cc2S(=O)(=O)N1 (centres undefined)
inhibition [2]: 4.4%
inhibition [1]: 32%
inhibition [3]: 5.8%

O=C1c2ccc(Br)cc2S(=O)(=O)N1CCc1cccc(Br)c1
inhibition [1]: 15%

O=S1(=O)N=C(CCc2cccc(Br)c2)Nc2c(Br)cc(Br)cc21
inhibition [2]: 0%
inhibition [1]: 24%
inhibition [3]: 3.2%

CCCCCN1C(=O)c2ccccc2S1(=O)=O
inhibition [1]: 34%

O=C1c2ccccc2S(=O)(=O)N1CCCc1cccnc1
inhibition [2]: 17%
inhibition [1]: 12%
inhibition [3]: 14%

O=C1c2ccc(Br)cc2S(=O)(=O)N1CCc1ccc(O)cc1
inhibition [2]: 5.2%
inhibition [1]: 12%
inhibition [3]: 15%

CCCCCc1cc(=O)c2cc(Cl)cc(Br)c2o1
inhibition [2]: 9.8%
inhibition [3]: 4.5%

O=C1c2ccc(Br)cc2S(=O)(=O)N1CCc1ccccc1
inhibition [2]: 3.8%
inhibition [1]: 4.7%
inhibition [3]: 1.6%

CCCCC1=Cc2ccccc2S(=O)(=O)N1
inhibition [1]: 12%

O=c1cc(Cc2ccccc2)[nH]c2c(Br)cc(Cl)cc12
inhibition [2]: 7.6%
inhibition [1]: 58%
inhibition [3]: 41%

O=C1CCC(=O)N1CCN1C(=O)c2ccc(Br)cc2S1(=O)=O
inhibition [1]: 13%
